Measurements reported in ChEMBL document CHEMBL4229461 (Bioorg Med Chem, 2018).
One block for each compound: values may come before it. Active and inactive are the calls of the source. The rule behind the calls is not given here.

What was measured:
[1] = target: T1, Amyloid-beta precursor protein (Homo sapiens, UniProt P05067); test: Disruption of recombinant human amyloid beta (1 to 40) fibrils at 10 uM after 24 hrs by ThT fluorescence assay relative to control
Method in brief: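 Aβ1-40 fibrils (10 μM in 150 mM MOPS, pH 6.9) incubated 24 h at 37 °C with compound at 10 μM. ThT added to 20 μM, 1 h at 37 °C in the dark, excitation 440 nm, emission 485 nm. Intensity normalized to fibrils alone. Triplicate, mean ± SD. Intrinsic compound fluorescence measured without peptide.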

[2] = target: T1, Amyloid-beta precursor protein; test: Disruption of recombinant human amyloid beta (1 to 40) fibrils after 24 hrs by ThT fluorescence assay
HT-22 [3] = test: Cytoprotection against glutamate-induced apoptosis in mouse HT22 cells assessed as decrease in Bax/Bcl2 ratio at 1 uM after 24 hrs by RT-PCR method; type: functional, cell-based
Method in brief: (§1)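 HT-22 mouse hippocampal cells grown in high-glucose DMEM with 10% heat-inactivated FBS at 37 °C, 5% CO2. Compound (1 μM; DMSO stock, final DMSO 0.025%) added together with 2 mM glutamate for 24 h. Transcripts measured by qRT-PCR. iNOS or Bax/Bcl-2 ratio reported as fold change vs untreated control (set at 1) by the ΔΔCt method.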

HT-22 [4] = test: Cytoprotection against glutamate-induced oxidative stress in mouse HT22 cells assessed as decrease in iNOS mRNA level at 1 uM after 24 hrs by RT-PCR method; type: functional, cell-based; method in brief: as §1
HT-22 [5] = test: Cytoprotection against glutamate-induced excitotoxicity in mouse HT22 cells assessed as increase in cell viability at 1 uM after 24 hrs by optical microscopic assay; type: functional, cell-based
Method in brief: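 Cells co-treated 24 h with 2 mM glutamate plus compound at 1 μM. Viable cells judged from optical microscope images.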

HT-22 [6] = test: Cytoprotection against glutamate-induced excitotoxicity in mouse HT22 cells assessed as decrease in glutamate-induced cell cycle arrest at sub-G1 phase at 1 uM after 24 hrs by propidium iodide staining based flow cytometry; type: functional
Method in brief: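 HT-22 cells (1.5 × 10^5 per well) co-treated 24 h with 2 mM glutamate plus compound at 1 μM, final DMSO 0.025%. Pelleted, PBS-washed, stained 30 min in PI solution (50 μg/mL PI, Triton, Na citrate). DNA content read by flow cytometry and the SubG1 fraction scored. Mean of three independent experiments ± SD.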

HT-22 [7] = test: Cytoprotection against glutamate-induced excitotoxicity in mouse HT22 cells assessed as increase in cell proliferation at 1 uM after 24 hrs by MTT assay; type: functional, cell-based
Method in brief: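 HT-22 cells (5 × 10^3 per well) co-treated 24 h at 37 °C with 2 mM glutamate plus compound at 1 μM, final DMSO 0.025%. MTT added to 0.5 mg/mL final for 2 h, formazan dissolved in acidified isopropanol/NP40, A570 read. Proliferation relative to untreated control (100%). Mean of at least three independent experiments ± SD.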

[8] = target: T1, Amyloid-beta precursor protein; test: Disruption of recombinant human amyloid beta (1 to 40) fibrils after 2 hrs by ThT fluorescence assay
[9] = Cytotoxicity against mouse HT22 cells assessed as reduction in cell viability after 24 hrs by MTT assay; type: cell-based, HT-22
Method in brief: (§2)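 HT-22 cells (5 × 10^3 per well) plated, then treated the next day for 24 h with compound in complete medium (1–25 μM range; 10 mM DMSO stock, final DMSO 0.025%; DMSO as negative control). MTT at 0.5 mg/mL final, 2 h, 37 °C; formazan solubilized, A570 read. Mean of at least three independent experiments ± SD.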

[10] = target: T1, Amyloid-beta precursor protein; test: Disruption of recombinant human amyloid beta (1 to 40) fibrils at 10 uM after 24 hrs by atomic force microscopic method
Method in brief: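 10 μM Aβ1-40 fibrils plus 10 μM compound, incubated 24 h at 37 °C. Spread on fresh mica, adsorbed 5 min, water-washed, dried under nitrogen, imaged by AFM. No smoothing or noise reduction applied.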

HT-22 [11] = test: Cytotoxicity against mouse HT22 cells assessed as reduction in cell viability at 10 uM after 24 hrs by MTT assay; type: cell-based; conditions: ht-22, 24 h; method in brief: as §2
HT-22 [12] = test: Cytotoxicity against mouse HT22 cells assessed as reduction in cell viability at 5 uM after 24 hrs by MTT assay; type: cell-based; conditions: ht-22, 24 h; method in brief: as §2

T1 sequence (P05067 whole entry): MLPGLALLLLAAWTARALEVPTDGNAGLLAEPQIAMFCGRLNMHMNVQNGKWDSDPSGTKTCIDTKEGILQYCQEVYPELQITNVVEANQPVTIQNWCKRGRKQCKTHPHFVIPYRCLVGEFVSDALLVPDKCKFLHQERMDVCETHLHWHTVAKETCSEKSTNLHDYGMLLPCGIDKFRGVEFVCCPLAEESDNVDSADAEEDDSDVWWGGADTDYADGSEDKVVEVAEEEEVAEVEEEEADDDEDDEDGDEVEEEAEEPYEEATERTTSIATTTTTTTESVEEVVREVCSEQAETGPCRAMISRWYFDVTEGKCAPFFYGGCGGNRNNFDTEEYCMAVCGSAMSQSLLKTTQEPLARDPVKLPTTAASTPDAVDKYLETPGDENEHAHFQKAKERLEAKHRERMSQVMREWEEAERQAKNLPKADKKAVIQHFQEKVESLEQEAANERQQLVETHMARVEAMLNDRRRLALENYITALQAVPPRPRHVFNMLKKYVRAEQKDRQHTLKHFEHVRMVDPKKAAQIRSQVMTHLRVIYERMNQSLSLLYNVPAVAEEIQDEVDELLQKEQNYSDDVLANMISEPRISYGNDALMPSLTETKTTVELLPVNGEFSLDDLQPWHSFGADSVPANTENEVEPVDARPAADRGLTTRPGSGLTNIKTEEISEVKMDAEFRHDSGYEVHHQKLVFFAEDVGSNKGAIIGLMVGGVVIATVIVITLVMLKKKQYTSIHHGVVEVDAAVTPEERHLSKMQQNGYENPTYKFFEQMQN

Activity [1]: Active | DC50 [2]: Not Active
SMILES: C(=C\c1cc(/C=C/c2ccccc2)[nH]n1)/c1ccccc1

Activity [1]: Active | DC50 ([2]; read-out: DC50): 38800 nM
SMILES: COc1cc(/C=C/c2cc(C)[nH]n2)ccc1O

Activity [1]: > 75% | Activity [2]: Dose-dependent effect | Activity [8]: Dose-dependent effect | Activity [10]: Active
SMILES: COc1cc(/C=C/C(=O)CC(=O)/C=C/c2ccc(O)c(OC)c2)ccc1O [CURCUMIN]
Activity (HT-22 [3]): Active | Activity (HT-22 [4]): Active | Activity (HT-22 [5]): Active | Activity (HT-22 [6]): Active | Activity (HT-22 [7]): Active | MNTC at 24 h [9]: 1000 nM | Activity (HT-22 [11]): Toxic

DC50 [2]: Not Active
SMILES: COc1cccc(/C=C/C(=O)/C=C(O)/C=C/c2cccc(OC)c2)c1

Activity [1]: Active | DC50 [2]: Not Active
SMILES: COc1cc(/C=C/C(=O)/C=C(/C)O)ccc1O

DC50 ([2]; read-out: DC50): 1950 nM | DC50 [8]: 1000 nM
SMILES: COc1cc(/C=C/C(=O)/C=C(O)/C=C/c2ccc(OC(C)=O)c(OC)c2)ccc1OC(C)=O
Activity (HT-22 [3]): Active | Activity (HT-22 [4]): Active | Activity (HT-22 [5]): Active | Activity (HT-22 [6]): Active | Activity (HT-22 [7]): Active | MNTC at 24 h [9]: 1000 nM | Activity (HT-22 [12]): Toxic

Activity [1]: Active | DC50 [2]: Not Active
SMILES: O=C(/C=C/c1ccccc1)/C(CCCN1C(=O)c2ccccc2C1=O)=C(O)/C=C/c1ccccc1

Activity [1]: > 75% | DC50 ([2]; read-out: DC50): 310 nM | DC50 [8]: 650 nM
SMILES: COc1cc(/C=C/c2cc(/C=C/c3ccc(OC(C)=O)c(OC)c3)[nH]n2)ccc1OC(C)=O
Activity (HT-22 [3]): Active | Activity (HT-22 [4]): Active | Activity (HT-22 [5]): Active | Activity (HT-22 [6]): Active | Activity (HT-22 [7]): Active | MNTC at 24 h [9]: 1000 nM | Activity (HT-22 [12]): Toxic

Activity [1]: > 75% | DC50 ([2]; read-out: DC50): 1160 nM
SMILES: COc1cc(/C=C/C(=O)/C(CCCN2C(=O)c3ccccc3C2=O)=C(O)/C=C/c2ccc(O)c(OC)c2)ccc1O

Activity [1]: Active | DC50 [2]: Not Active | Activity [10]: inactive
SMILES: O=C(/C=C(O)/C=C/c1ccccc1)/C=C/c1ccccc1

Activity [1]: > 75% | Activity [2]: Dose-dependent effect | DC50 ([2]; read-out: DC50): 1470 nM | Activity [8]: Dose-dependent effect
SMILES: COc1cc(/C=C/c2cc(/C=C/c3ccc(O)c(OC)c3)[nH]n2)ccc1O [CURCUMIN PYRAZOLE]
